In experiment [1] the test system is FR4 multiple myeloma cell line. It counts as cell-based, human. Particulars: 72 h.
In experiment [2] the test system is MM.M1S multiple myeloma cell line. In kind it is cell-based, human. Particulars: 72 h, CellTiter-Glo; compound 3 no inhibition up to 80 µM.
The next experiment deals with T1, papain (Carica papaya, UniProt P00784).
T1 sequence (P00784 134-345): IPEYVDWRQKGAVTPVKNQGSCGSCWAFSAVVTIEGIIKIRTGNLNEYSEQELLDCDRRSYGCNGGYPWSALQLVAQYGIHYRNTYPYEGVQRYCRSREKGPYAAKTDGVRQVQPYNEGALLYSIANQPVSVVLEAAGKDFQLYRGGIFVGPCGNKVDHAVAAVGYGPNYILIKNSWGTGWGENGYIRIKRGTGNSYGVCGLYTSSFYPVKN
Put plainly: biochemical.

The target in experiment [3] is human 20S proteasome, caspase-like activity (Homo sapiens, UniProt P28072). Kind of experiment: Proteasome inhibition assay, caspase-like activity. In kind it is biochemical. The method in brief: (§1)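 Human 20S proteasome (1 nM) in 10 mM Tris-HCl, 0.035% SDS, pH 7.4, preincubated with test compound for 15 min at RT. Fluorogenic substrate then added at 5 µM: Suc-LLVY-AMC for chymotrypsin-like activity, Z-LLE-AMC for caspase-like activity. Fluorescence read at 380/460 nm; IC50 calculated from initial rates.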

Experiment [4] has as its target human 20S proteasome, chymotrypsin-like activity (Homo sapiens, UniProt P28074). Kind of experiment: Proteasome inhibition assay, chymotrypsin-like activity. It counts as biochemical. The method in brief:
as §1

Another experiment addresses human 20S proteasome (Homo sapiens, UniProt P28072+P28074). Kind of experiment: Proteasome inhibition assay. Particulars: two proteasome activities, which is which not stated. It counts as biochemical.
Experiment [5] relates to U-937 histiocytic lymphoma cell line. It counts as cell-based, human. The conditions noted are these: 72 h.
The target in the next experiment is T2, human calpain-I (Homo sapiens, UniProt P07384).
T2 sequence (P07384 1-714): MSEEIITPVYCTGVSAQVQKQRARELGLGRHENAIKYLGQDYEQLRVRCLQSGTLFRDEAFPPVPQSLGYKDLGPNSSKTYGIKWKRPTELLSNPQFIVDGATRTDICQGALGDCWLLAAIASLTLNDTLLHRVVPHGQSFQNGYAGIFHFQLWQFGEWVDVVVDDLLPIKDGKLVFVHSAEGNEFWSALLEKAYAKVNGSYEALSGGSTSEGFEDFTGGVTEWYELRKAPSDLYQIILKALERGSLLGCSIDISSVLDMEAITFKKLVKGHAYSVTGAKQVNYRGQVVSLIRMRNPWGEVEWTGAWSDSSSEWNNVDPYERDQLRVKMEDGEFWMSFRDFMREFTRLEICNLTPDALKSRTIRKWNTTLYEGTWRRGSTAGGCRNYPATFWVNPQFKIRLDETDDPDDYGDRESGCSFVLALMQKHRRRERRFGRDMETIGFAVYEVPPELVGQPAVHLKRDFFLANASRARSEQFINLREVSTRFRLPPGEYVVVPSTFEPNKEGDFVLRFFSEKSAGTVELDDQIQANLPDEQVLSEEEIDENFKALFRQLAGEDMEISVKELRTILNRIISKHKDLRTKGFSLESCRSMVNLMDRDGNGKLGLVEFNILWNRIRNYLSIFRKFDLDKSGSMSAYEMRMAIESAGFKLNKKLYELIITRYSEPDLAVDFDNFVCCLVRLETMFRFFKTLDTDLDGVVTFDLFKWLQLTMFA
T2 sequence (P04632 1-268 partner): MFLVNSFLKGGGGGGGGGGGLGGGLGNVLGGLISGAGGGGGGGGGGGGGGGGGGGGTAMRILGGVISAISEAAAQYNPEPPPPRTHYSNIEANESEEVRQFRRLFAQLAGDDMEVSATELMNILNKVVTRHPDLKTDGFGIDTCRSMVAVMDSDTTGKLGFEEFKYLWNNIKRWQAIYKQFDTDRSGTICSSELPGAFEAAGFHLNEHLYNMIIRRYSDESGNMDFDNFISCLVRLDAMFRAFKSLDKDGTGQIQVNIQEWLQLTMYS
Put plainly: Calpain IC50, Suc-LLVY-AMC fluorescence assay. In kind it is biochemical.

Setting [6] is: CellTiter-Glo, compound 3 no inhibition up to 80 µM.

The structures appear in SMILES notation. “And” between values parts separate entries of the source, which are not always exact repeats. Equal values may be shown once. Square brackets hold non-standard residues; d marks the D form. Peptide text beside a SMILES is read from it. * marks the point of attachment. Heptanoyl = CCCCCCC(=O)*; Octanoyl = CCCCCCCC(=O)*

As a reminder, the IC50 is the concentration that inhibits the measured activity by half. A low value points to greater potency in that assay. Turning to `CC[C@H](C)[C@H](N)C(=O)N[C@@H](CCC(N)=O)C(=O)N[C@H](C(=O)N[C@H](CCC(N)=O)C(=O)N[C@H](C(=O)N[C@H](C=O)Cc1ccccc1)C(C)C)[C@@H](C)CC` [Compound 3] (H-IQI[dQ]VF-aldehyde), the “IC50 cell line FR4” value in experiment [1] (setting [6]) is reported as “No inhibition”. Further, the “IC50 cell line MM.M1S” value in experiment [2] is reported as “No inhibition”. The IC50 on papain is 0.07 ± 0.01 µM; in experiment [3], 0.33 ± 0.07 µM; in experiment [4], 0.43 ± 0.08 µM; on human calpain-I, 1.8 ± 0.3 µM. For the same compound, the “fold higher potency against the proteasome than 1 and 2” value on human 20S proteasome was 6 fold and 10 fold. Besides, in experiment [5] (setting [6]), the “IC50 cell line U-937” value is on record as “No inhibition”.
On to `CCCCCCC(=O)N[C@H](C(=O)N[C@@H](CCC(N)=O)C(=O)N[C@H](C(=O)N[C@H](CCC(N)=O)C(=O)N[C@H](C(=O)N[C@H](C=O)Cc1ccccc1)[C@@H](C)CC)[C@@H](C)CC)[C@@H](C)CC` [Compound 2] (Heptanoyl-IQI[dQ]IF-aldehyde; N-terminus assumed), for which the IC50 in experiment [1] is 30 ± 10 µM; at papain, 0.35 ± 0.03 µM; in experiment [3] it was 2.3 ± 0.7 µM; in experiment [4], 3.3 ± 0.3 µM; on human calpain-I, 2.7 ± 0.4 µM.
As to `CCCCCCCC(=O)N[C@H](C(=O)N[C@@H](CCC(N)=O)C(=O)N[C@H](C(=O)N[C@H](CCC(N)=O)C(=O)N[C@H](C(=O)N[C@H](C=O)Cc1ccccc1)C(C)C)[C@@H](C)CC)[C@@H](C)CC` [Compound 1] (Octanoyl-IQI[dQ]VF-aldehyde; N-terminus assumed), the IC50 at papain amounted to 0.16 ± 0.04 µM; in experiment [3], 2.3 ± 0.2 µM; in experiment [4], 4.9 ± 0.3 µM; in experiment [5], 13 ± 1 µM; on human calpain-I, 2.9 ± 0.3 µM.

The values are drawn from article PMC3752840 (Journal of the American Chemical Society, 2013).
